# Laboratory results taken from PMC12138107 (Acta Pharmaceutica Sinica. B, 2025).
# Tested on: L02 cells
# Experiment: In vitro cytotoxicity assay on normal L02 cells
# Assay type: cell-based
# Conditions: 10 μmol/L, 24 h, CCK8
# Procedure, shortened: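 L02 cells grown in DMEM with 10% FBS and 1% penicillin-streptomycin at 37 °C, 5% CO2. Seeded at 5 × 10^3 cells/well, then 24 h before test compound at 10 μmol/L was added for another 24 h. Medium removed, 10% CCK8 added for 1 h at 37 °C. Absorbance read and viability calculated.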
compound,measurement,value
COc1nc(OCc2cccc(-c3ccccc3)c2C)ccc1CNCCNC(C)=O [BMS-202],Cytotoxicity on normal L02 cells,obvious cytotoxicity
